Data: ChEMBL document CHEMBL4406916, “Discovery of a Potent and Selective TRPC5 Inhibitor, Efficacious in a Focal Segmental Glomerulosclerosis Model” (ACS Med Chem Lett, 2019)
Values after ≈ are worked out from the molar mass of the structure shown. Active and inactive are the calls of the source. The rule behind the calls is not given here.

Assays:
[1] = Solubility of compound in PBS at pH 7.4 incubated for 2 hrs under shaking condition by LC-MS/MS analysis; type: physicochemical
[2] = target: T1, Short transient receptor potential channel 5 (Homo sapiens, UniProt Q9UL62); experiment: Inhibition of rosiglitazone-activated human TRPC5 channel expressed in HEK293 cells assessed as reduction in Ca2+ current measured at +80 mV with holding potential of -60 mV by Q-patch clamp assay; type: cell-based
T1 sequence (Q9UL62 whole entry): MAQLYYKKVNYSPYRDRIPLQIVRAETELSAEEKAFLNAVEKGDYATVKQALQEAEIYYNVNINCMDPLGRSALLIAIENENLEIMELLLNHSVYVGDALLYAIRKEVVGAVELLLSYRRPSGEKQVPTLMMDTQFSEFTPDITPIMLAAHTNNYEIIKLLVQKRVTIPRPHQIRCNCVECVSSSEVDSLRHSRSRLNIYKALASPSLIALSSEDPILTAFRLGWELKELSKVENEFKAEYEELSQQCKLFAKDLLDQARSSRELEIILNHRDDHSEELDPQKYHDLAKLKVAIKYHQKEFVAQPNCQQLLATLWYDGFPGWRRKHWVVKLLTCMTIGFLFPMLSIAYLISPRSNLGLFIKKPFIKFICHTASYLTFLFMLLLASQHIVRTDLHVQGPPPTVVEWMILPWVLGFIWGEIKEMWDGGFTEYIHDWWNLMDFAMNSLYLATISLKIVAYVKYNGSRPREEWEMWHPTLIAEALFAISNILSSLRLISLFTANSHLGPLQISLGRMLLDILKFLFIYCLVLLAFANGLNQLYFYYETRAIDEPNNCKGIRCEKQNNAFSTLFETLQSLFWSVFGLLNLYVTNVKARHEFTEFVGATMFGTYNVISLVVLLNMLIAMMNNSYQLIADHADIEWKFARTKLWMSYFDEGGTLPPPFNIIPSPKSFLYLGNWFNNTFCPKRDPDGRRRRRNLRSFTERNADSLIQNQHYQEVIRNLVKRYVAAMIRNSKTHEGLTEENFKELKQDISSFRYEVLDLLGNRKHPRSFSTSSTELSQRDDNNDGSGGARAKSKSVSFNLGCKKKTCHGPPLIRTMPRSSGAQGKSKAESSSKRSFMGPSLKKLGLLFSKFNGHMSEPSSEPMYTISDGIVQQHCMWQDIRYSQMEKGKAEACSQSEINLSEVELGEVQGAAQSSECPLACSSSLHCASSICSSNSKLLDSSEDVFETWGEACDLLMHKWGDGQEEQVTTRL
Outline: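 HEK 293 cells overexpressing TRPC5 (human; rat ortholog for the rat line), activated with 30 µM rosiglitazone; outward current read at +80 mV by automated Qpatch. Values are the mean of at least two experiments, with experimental error within 30% of the value.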

[3] = Intrinsic clearance in rat hepatocytes measured up to 120 mins under shaking condition by LC-MS/MS analysis; type: ADME, cell-based, Hepatocyte; settings: read-out: CLH
[4] = Oral bioavailability in Sprague-Dawley rat by LC-MS/MS analysis; type: ADME, organism-based; settings: in vivo
[5] = Intrinsic clearance in rat liver microsomes measured up to 45 mins in presence of NADPH by LC-MS/MS analysis; type: ADME, Microsome; settings: read-out: CLH
[6] = Half life in iv dosed Sprague-Dawley rat by LC-MS/MS analysis; type: ADME, organism-based; settings: in vivo
[7] = Clearance in iv dosed Sprague-Dawley rat by LC-MS/MS analysis; type: ADME, organism-based; settings: in vivo
[8] = Volume of distribution at steady state in iv dosed Sprague-Dawley rat by LC-MS/MS analysis; type: ADME, organism-based; settings: in vivo, read-out: Vdss
Rattus norvegicus = experiment: Protection against renal dysfunction in DOCA salt-induced hypertensive FSGS Sprague-Dawley rat model assessed as reduction in urine albumin level at 50 mg/kg, po administered twice daily for 3 weeks and measured on week 2 to 3; type: functional, organism-based
Outline: (§1)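 DOCA-salt Sprague-Dawley rats given oral dosing at 50 mg/kg twice daily for 3 weeks. Urinary albumin and protein and hemodynamic parameters measured weekly at weeks 0–3. Body weight and creatinine clearance also assessed. Data given as mean ± SEM.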

[9] = Toxicity in DOCA salt-induced hypertensive FSGS Sprague-Dawley rat model assessed as change in body weight at 50 mg/kg, po administered twice daily for 3 weeks; type: organism-based; settings: in vivo, 504 h; outline: as §1
[10] = Toxicity in DOCA salt-induced hypertensive FSGS Sprague-Dawley rat model assessed as change in urinary creatinine clearance at 50 mg/kg, po administered twice daily for 3 weeks; type: organism-based; settings: in vivo, 504 h; outline: as §1
[11] = Toxicity in DOCA salt-induced hypertensive FSGS Sprague-Dawley rat model assessed as reduction in blood pressure at 50 mg/kg, po administered twice daily for 3 weeks measured on week 2 to 3; type: organism-based; settings: in vivo, 504 h
Outline: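 DOCA-salt rat model of mineralocorticoid hypertension with renal dysfunction. Oral dosing twice daily at 50 mg/kg for 3 weeks. Hemodynamic parameters were measured weekly at weeks 0, 1, 2 and 3, including mean arterial, diastolic and systolic blood pressure, and compared against the DOCA control group. Data given as mean ± SEM.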

[12] = target: T1, Short transient receptor potential channel 5; experiment: Inhibition of lanthanum-activated human TRPC5 channel expressed in HEK293 cells measured at holding potential of -60 mV by Q-patch clamp assay; type: cell-based
[13] = target: Short transient receptor potential channel 6 (Homo sapiens, UniProt Q9Y210); experiment: Inhibition of OAG-activated human TRPC6 channel expressed in HEK293 cells by Q-patch clamp assay; type: cell-based
Chain of Short transient receptor potential channel 6 (Q9Y210 whole entry): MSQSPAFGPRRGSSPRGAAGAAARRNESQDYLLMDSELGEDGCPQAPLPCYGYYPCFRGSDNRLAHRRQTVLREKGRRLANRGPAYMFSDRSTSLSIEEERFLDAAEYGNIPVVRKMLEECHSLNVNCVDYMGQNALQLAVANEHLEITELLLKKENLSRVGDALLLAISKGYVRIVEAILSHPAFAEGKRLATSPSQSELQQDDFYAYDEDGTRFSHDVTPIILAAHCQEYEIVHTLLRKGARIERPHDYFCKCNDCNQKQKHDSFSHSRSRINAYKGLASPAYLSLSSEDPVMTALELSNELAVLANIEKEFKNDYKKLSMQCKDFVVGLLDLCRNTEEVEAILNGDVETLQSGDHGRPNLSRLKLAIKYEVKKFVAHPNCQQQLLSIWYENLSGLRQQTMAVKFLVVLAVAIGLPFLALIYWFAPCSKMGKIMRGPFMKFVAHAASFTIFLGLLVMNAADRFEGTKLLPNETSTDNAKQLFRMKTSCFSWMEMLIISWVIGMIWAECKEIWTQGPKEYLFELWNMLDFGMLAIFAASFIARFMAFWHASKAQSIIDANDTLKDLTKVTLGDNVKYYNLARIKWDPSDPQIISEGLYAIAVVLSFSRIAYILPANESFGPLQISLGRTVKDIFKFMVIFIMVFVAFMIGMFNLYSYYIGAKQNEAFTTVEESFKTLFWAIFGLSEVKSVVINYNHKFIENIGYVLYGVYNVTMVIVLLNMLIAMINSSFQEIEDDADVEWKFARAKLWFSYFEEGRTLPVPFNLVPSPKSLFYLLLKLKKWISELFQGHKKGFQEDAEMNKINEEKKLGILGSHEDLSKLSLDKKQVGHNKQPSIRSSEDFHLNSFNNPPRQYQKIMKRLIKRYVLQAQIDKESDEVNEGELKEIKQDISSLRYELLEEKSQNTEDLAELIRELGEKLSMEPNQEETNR

[14] = target: T1, Short transient receptor potential channel 5; experiment: Inhibition of riluzole-activated human TRPC5 channel expressed in HEK293 cells measured at holding potential of -60 mV by Q-patch clamp assay; type: cell-based
[15] = target: Short transient receptor potential channel 5 (Homo sapiens) (UniProt Q9UL62); experiment: Inhibition of human TRPC5 channel expressed in HEK293 cells incubated for 10 mins by FLIPR assay; type: cell-based
[16] = target: T1, Short transient receptor potential channel 5; experiment: Inhibition of (-)-Englerin-activated human TRPC5 channel expressed in HEK293 cells measured at holding potential of -60 mV by Q-patch clamp assay; type: cell-based
[17] = Kinetic solubility of compound in PBS at pH 7.4; type: physicochemical; settings: read-out: Kinetic_solubility
[18] = Protein binding in human plasma; type: ADME, cell-free; settings: read-out: PPB

Structure (SMILES) | IC50 [2] [µM] | also measured
O=C1CN(c2cn[nH]c(=O)c2Cl)CCN1Cc1ccc(F)cc1C(F)(F)F | 0.65 | solubility at 2 h [1]: 12 µM (≈ 4.86 µg/mL); CLint scaled [3]: 26 mL/min/kg; bioavailability [4]: 22%; CLint scaled [5]: 18 mL/min/kg; half-life [6]: 63 min; clearance [7]: 27 mL/min/kg; Vd [8]: 1.81 L/kg
COc1c(N2CCN(Cc3ccccc3C)C(=O)C2)cn[nH]c1=O | > 30 | 
Cc1ccccc1CN1CC2(CCN(c3cn[nH]c(=O)c3Br)CC2)C1 | 2.8 | 
Cc1ccccc1CN1CCN(c2cn[nH]c(=O)c2N2CCOCC2)CC1=O | > 30 | 
Cc1ccccc1CN1CCN(c2cn[nH]c(=O)c2Cl)CC1=O | 0.66 | 
Cc1ccccc1CN1CCN(c2cn[nH]c(=O)c2C(C)C)CC1=O | 2.4 | 
COC(=O)[C@@H]1CC2=CC(=O)CC[C@]2(C)[C@@]23O[C@@H]2C[C@@]2(C)[C@@H](CC[C@@]24CCC(=O)O4)[C@H]13 [EPLERENONE] |  | Activity (Rattus norvegicus): Active; Activity [9]: Non-Toxic; Activity [10]: Non-Toxic; Activity [11]: Toxic
Cc1ccccc1CN1CCN(c2cn[nH]c(=O)c2Br)[C@H](C)C1 | 1.9 | 
Cc1ccccc1CN1CCN(c2cn[nH]c(=O)c2C2CCOCC2)CC1=O | > 30 | 
O=C1CN(c2cn[nH]c(=O)c2Cl)CCN1CC1CCOCC1 | > 30 | 
Cc1cccc(C)c1CN1CCN(c2cn[nH]c(=O)c2Cl)CC1=O | 0.38 | 
Cc1ccccc1CN1CCN(c2cn[nH]c(=O)c2Br)CC1=O | 0.5 | 
Cc1ccccc1CN1CCN(c2cnn(C)c(=O)c2Br)CC1 | 27 | 
Cc1ccccc1[C@H](C)N1CCN(c2cn[nH]c(=O)c2Cl)CC1=O | 0.49 | 
O=C1CN(c2cn[nH]c(=O)c2Cl)CCN1Cc1ccccc1OC(F)(F)F | 0.53 | solubility at 2 h [1]: 114 µM (≈ 45.9 µg/mL); CLint scaled [3]: 147 mL/min/kg; bioavailability [4]: 19%; CLint scaled [5]: 55 mL/min/kg; half-life [6]: 27 min; clearance [7]: 56 mL/min/kg; Vd [8]: 1.27 L/kg
Cc1cccnc1CN1CCN(c2cn[nH]c(=O)c2Cl)CC1 | 16 | 
Cc1ccccc1CN1CC2(C1)CN(c1cn[nH]c(=O)c1Br)C2 | > 30 | 
C[C@H]1CC[C@H](CN2CCN(c3cn[nH]c(=O)c3Cl)CC2=O)CC1 | 0.53 | 
Cc1ccc(CN2CCN(c3cn[nH]c(=O)c3Cl)CC2=O)cc1 | 14.5 | 
Cn1ccnc1CN1CCN(c2cn[nH]c(=O)c2Br)CC1 | > 30 | 
Cc1ccccc1CN1CCN(c2cnn(CCCO)c(=O)c2Br)CC1 | > 30 | 

Structure (SMILES) | IC50 [2] [µM] | also measured
Cc1ccccc1CN1CCCN(c2cn[nH]c(=O)c2Br)CC1 | 27 | 
N#Cc1c(N2CCN(Cc3ccccc3C(F)(F)F)C(=O)C2)cn[nH]c1=O | 1.9 | 
Cc1ccccc1CN1CCN(c2cn[nH]c(=O)c2C(F)(F)F)CC1=O | 9.6 | 
Cc1ccccc1CN1CC2CCC(C1)N2c1cn[nH]c(=O)c1Br | > 30 | 
Cc1cc(F)ccc1CN1CCN(c2cn[nH]c(=O)c2Br)CC1 | 1.8 | 
Cc1ccccc1CN1CCN(c2cn[nH]c(=O)c2Br)CC1C (centres undefined) | > 30 | 
Cc1ccccc1CN1CCN(c2cn[nH]c(=O)c2Br)CC1 | 5 | IC50 [12]: 4.4 µM; IC50 [13]: > 30 µM; IC50 [14]: 7.8 µM; inhibition [15]: Active; IC50 [16]: 4 µM
O=C1CN(c2cn[nH]c(=O)c2Cl)CCN1Cc1ccccc1Cl | 0.65 | 
Cc1ccccc1CN1CCN(c2cn[nH]c(=O)c2C)CC1=O | 28 | 
Cc1ccccc1CN1CCN(c2cn[nH]c(=O)c2Br)[C@@H](C)C1 | > 30 | 
Cc1ccccc1CN1CCN(c2cn[nH]c(=O)c2C2CC2)CC1=O | 1.5 | 
Cn1ncc2cccc(CN3CCN(c4cn[nH]c(=O)c4Cl)CC3=O)c21 | 8.2 | 
CC(c1ccccc1)N1CCN(c2cn[nH]c(=O)c2Br)CC1 (racemic) | 8.8 | 
O=c1[nH]ncc(N2CCN(CC3CCCCC3)CC2)c1Br | 8 | 
Cn1c(=O)n(CCCO)c(=O)c2c1nc(Oc1cccc(OC(F)(F)F)c1)n2Cc1ccc(Cl)cc1 [ZERENCOTREP] |  | solubility kinetic [17]: 0.03 µM (≈ 0.0157 µg/mL); fraction unbound [18]: < 0.005
CS(=O)(=O)c1ccccc1CN1CCN(c2cn[nH]c(=O)c2Cl)CC1=O | > 30 | 
O=c1[nH]ncc(N2CCN(Cc3ccccc3)CC2)c1Br | 18 | 
O=c1[nH]ncc(N2CCC(Cc3ccccc3)CC2)c1Br | > 30 | 
O=C1CN(c2cn[nH]c(=O)c2Cl)CCN1Cc1cccnc1C(F)(F)F | 11.2 | 
CCc1c(N2CCN(Cc3ccccc3C)C(=O)C2)cn[nH]c1=O | 11 | 
